Test results from ChEMBL document CHEMBL1159370, “A novel NO-production-inhibiting triterpene and cytotoxicity of known alkaloids from Euonymus laxiflorus” (J Nat Prod, 2003).
≈ marks a conversion by molar mass, not a printed value.

Experiments:
COLO 205 = assay: Cytotoxicity against human COLO205 cells; type: functional; conditions: read-out: ED50 (the source's name)
KB = assay: Cytotoxicity against human KB cells; type: functional; conditions: read-out: ED50 (the source's name)
RAW264.7 [1] = assay: Inhibition of LPS/IFN-gamma-induced nitrite accumulation in mouse RAW264.7 cells at 0.2 mg/ml by Griess reagent assay; type: functional
Summary of the method: (§1)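 RAW 264.7 cells were grown in DMEM with 10% heat-inactivated FCS at 37 °C under 5% CO2. Compound (DMSO vehicle, 0.02–0.5%) was added together with LPS (1 µg/mL) plus IFN-γ (50 U/mL) for 24 h. Medium nitrite was measured with Griess reagent (1% sulfanilamide, 0.1% naphthylenediamine, 5% phosphoric acid) at OD550 against sodium nitrite standards. Data are mean ± SEM of six experiments, each in triplicate.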

[2] = Cytotoxicity against mouse RAW264.7 cells assessed as cell viability by MTT reduction assay; type: cell-based; conditions: read-out: Activity
Summary of the method: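 Viability was read by MTT reduction in RAW 264.7 macrophages exposed for 24 h at 37 °C to LPS (1 µg/mL) plus IFN-γ (50 U/mL) with the compound. Results are expressed relative to unstimulated basal control cells. Data are mean ± SEM of six experiments, each in triplicate.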

RAW264.7 [3] = assay: Inhibition of LPS/IFN-gamma-induced nitrite accumulation in mouse RAW264.7 cells by Griess reagent assay; type: functional, cell-based; summary of the method: as §1

Structure (SMILES) | EC50 (COLO 205) [µg/mL] | EC50 (KB) [µg/mL] | inhibition at 200 µg/mL (RAW264.7 [1]) [%] | viability [2] [%] | IC50 (RAW264.7 [3]) [µg/mL]
CC1(C)C(O)CC[C@]2(C)[C@H]3CC=C4[C@@H]5C[C@@]6(C)CC(OC6=O)[C@]5(C)CC[C@@]4(C)[C@]3(C)CC[C@@H]12 (some centres undefined) | > 20 | > 20 | – | – | –
CC1(C)CC[C@]2(C)CC[C@]3(C)C(=CC(=O)[C@@H]4[C@@]5(C)CCC(=O)C(C)(C)[C@@H]5CC[C@]43C)[C@@H]2C1 | > 20 | > 20 | – | – | –
CC(=O)OC[C@]12[C@H](OC(C)=O)[C@H](OC(C)=O)[C@@H]3[C@@H](OC(=O)c4ccccc4)[C@@]14O[C@@]3(C)COC(=O)c1cccnc1C(C)C(C)C(=O)O[C@@H]([C@H](OC(C)=O)[C@@H]2OC(=O)c1ccccc1)[C@]4(C)O (some centres undefined) | > 20 | > 20 | – | – | –
CC(=O)OC[C@]12[C@H](O)[C@@H](OC(C)=O)[C@@H]3[C@@H](OC(C)=O)[C@@]14O[C@@]3(C)COC(=O)c1cccnc1[C@@H](C)[C@H](C)C(=O)O[C@@H]([C@H](OC(=O)c1ccc(=O)n(C)c1)[C@@H]2O)[C@]4(C)O [EMARGINATINE E] | 4.1 (≈ 5.03 µM) | 1.7 (≈ 2.09 µM) | – | – | –
CC(=O)OC[C@]12[C@H](OC(C)=O)[C@H](OC(C)=O)[C@@H]3[C@@H](OC(=O)c4ccccc4)[C@@]14O[C@@]3(C)COC(=O)c1cccnc1[C@@H](C)[C@H](C)C(=O)O[C@@H]([C@H](O)[C@@H]2OC(=O)c1ccccc1)[C@]4(C)O [EUOJAPONINE C] | > 20 | > 20 | – | – | –
CO[C@H]1CC[C@]2(C)[C@H]3C(=O)C[C@@H]4C5=CC(C)(C)CC[C@]5(C)CC[C@@]4(C)[C@]3(C)CC[C@H]2C1(C)C [LAXIFOLONE A] | – | – | > 80 | > 95 | 120 (≈ 264 µM)
CC(=O)OC[C@]12[C@H](OC(C)=O)[C@H](OC(C)=O)[C@@H]3[C@@H](OC(C)=O)[C@@]14O[C@@]3(C)COC(=O)c1cccnc1C(C)C(C)C(=O)O[C@@H]([C@H](OC(C)=O)[C@@H]2OC(=O)c1ccccc1)[C@]4(C)O (some centres undefined) [MAYTEINE] | > 20 | > 20 | – | – | –
CC1(C)[C@@H](O)CC[C@]2(C)[C@H]3CC=C4[C@@H]5C[C@](C)(C(=O)O)C[C@H](O)[C@]5(C)CC[C@@]4(C)[C@]3(C)CC[C@@H]12 [MAYTENFOLIC ACID] | > 20 | > 20 | – | – | –
C[C@H]1C(=O)CC[C@@H]2[C@]1(C)CC(=O)[C@H]1[C@@]2(C)CC[C@@]2(C)[C@@H]3CC(C)(C)CC[C@]3(C)CC[C@]12C [PUTRANJIVADIONE] | > 20 | > 20 | – | – | –
